Measured values reported in ChEMBL document CHEMBL4334445, “Caspase-Dependent Apoptosis in Prostate Cancer Cells and Zebrafish by Corchorusoside C from Streptocaulon juventas” (J Nat Prod, 2019).
Calls of active or inactive are those of the source. The calls are words filed in the database; no cut-off is given here.

Columns and labels:
[1] = Toxicity in 24 hrs post fertilized zebrafish embryo assessed as effect on brain development at 50 uM measured after 24 hrs by microscopic analysis; design: species or system Danio rerio; conditions: in vivo
How it was run: (§1)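 Embryos raised at 28 °C to 24 hpf, then exposed to 50 μM in 1% DMSO in water (vehicle control) for 24 h; larvae examined and photographed by light microscopy for developmental morphology.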

[2] = Cytotoxicity against human CCD-112CoN cells assessed as reduction in cell viability measured after 72 hrs by SRB assay; assay type: cell-based
[3] = test system: DU-145; experiment: Induction of apoptosis in human DU145 cells assessed as increase in PARP1 protein expression at 5 to 50 uM measured after 12 hrs by Western blot analysis; assay type: functional, cell-based
How it was run: (§2)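 DU-145 cells in DMEM treated 0.05–50 μM for 12 h, DMSO/water vehicle control; lysates quantified by BCA, 20 μg protein on 10% Bis-Tris SDS-PAGE, transferred to PVDF, blocked with 3% BSA, primary antibody overnight, secondary 1 h, chemiluminescent detection, band densitometry; three independent assays, one-way ANOVA with Dunnett's test.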

[4] = species on record: Danio rerio; experiment: Downregulation of NF-kappaB p65 expression in zebrafish at 0.6 to 15 uM by Western blot analysis; assay type: functional, organism-based
How it was run: (§3)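 Zebrafish larvae at 72 hpf exposed for 3 h to a range of concentrations, frozen on dry ice and homogenised; BCA protein assay, 20 μg on 10% Bis-Tris SDS-PAGE, PVDF transfer, 3% BSA block, primary antibody overnight, secondary 1 h, chemiluminescent detection, densitometry.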

[5] = test system: DU-145; experiment: Induction of apoptosis in human DU145 cells assessed as reduction in Bcl2 protein expression at 5 to 50 uM measured after 12 hrs by Western blot analysis; assay type: functional, cell-based; how it was run: as §2
[6] = test system: DU-145; experiment: Cytotoxicity against human DU145 cells assessed as reduction in cell viability measured after 24 hrs by SRB assay; assay type: functional, cell-based; conditions: DU-145, 24 h
How it was run: (§4)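 DU-145 cells seeded at 5×10^4 cells/mL, compound 30–3×10^-4 μM for 24 or 48 h at 37 °C, 5% CO2; TCA fixation, 0.4% SRB staining, Tris-base solubilisation, absorbance 515 nm; timed IC50 by non-linear regression.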

[7] = species on record: Danio rerio; experiment: Effect on caspase 7 level in zebrafish at 0.6 to 15 uM by Western blot analysis; assay type: functional, organism-based; how it was run: as §3
[8] = test system: DU-145; experiment: Induction of apoptosis in human DU145 cells assessed assessed as caspase 3/7 activity after 5 hrs by caspase-Glo 3/7 reagent based luminescence assay; assay type: functional, cell-based
How it was run: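 DU-145 cells at 1×10^4 per well treated 0.08–8 μM for 5 h, DMSO/water vehicle; Caspase-Glo 3/7 reagent added, 2 h incubation, luminescence read; three independent assays, one-way ANOVA with Dunnett's test.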

[9] = test system: DU-145; experiment: Decrease in ICAM1 expression in human DU145 cells after 12 hrs by Western blot analysis; assay type: functional, cell-based; how it was run: as §2
[10] = test system: DU-145; experiment: Cytotoxicity against human DU145 cells assessed as reduction in cell viability measured after 48 hrs by SRB assay; assay type: functional, cell-based; conditions: DU-145, 48 h; how it was run: as §4
[11] = test system: MDA-MB-231; experiment: Cytotoxicity against human MDA-MB-231 cells assessed as reduction in cell viability measured after 72 hrs by SRB assay; assay type: functional, cell-based; conditions: MDA-MB-231, 72 h
[12] = Selectivity index, ratio of IC50 for human CCD-112CoN cells to IC50 for human HT-29 cells
[13] = Toxicity in zebrafish assessed as effect on intracellular calcium level at 50 uM measured after 5 hrs by Fura-2/AM dye based fluorescence assay; assay type: cell-based, Danio rerio; conditions: in vivo
[14] = test system: DU-145; experiment: Induction of apoptosis in human DU145 cells assessed assessed as increase in caspase 3 expression at 0.05 to 50 uM after 12 hrs by Western blot analysis; assay type: functional, cell-based; how it was run: as §2
[15] = test system: DU-145; experiment: Induction of apoptosis in human DU145 cells assessed as increase in apoptotic cells at 0.003 to 0.3 uM measured upto 72 hrs by microscopic analysis; assay type: functional, cell-based
[16] = species on record: Danio rerio; experiment: Effect on NF-KappaB p50 expression in zebrafish at 0.6 to 15 uM by Western blot analysis; assay type: functional, organism-based; how it was run: as §3
[17] = test system: DU-145; experiment: Decrease in IKKbeta expression in human DU145 cells measured after 12 hrs by Western blot analysis; assay type: functional, cell-based; how it was run: as §2
[18] = test system: HT-29; experiment: Cytotoxicity against human HT-29 cells assessed as reduction in cell viability measured after 72 hrs by SRB assay; assay type: functional, cell-based
[19] = molecular target: Sodium/potassium-transporting ATPase (Homo sapiens) (UniProt P05023+P14415+P05026+P50993+P54709+P13637+Q13733+P54710); experiment: Inhibition of Na+/K+ ATPase pump in human DU145 cells assessed as increase in intracellular calcium level at 50 uM measured after 5 hrs by Fura-2/AM dye based fluorescence assay; assay type: cell-based
How it was run: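 DU-145 cells at 1×10^4 per well treated 5 h (0–50 μM), DMSO/water negative control; medium removed, loaded with 5 μM fura-2 AM then 2.5 mM probenecid; intracellular Ca2+ from emission 510 nm ratio at 340/380 nm excitation; two independent experiments.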

[20] = Toxicity in 24 hrs post fertilized zebrafish embryo assessed as effect on tail development at 50 uM measured after 24 hrs by microscopic analysis; design: species or system Danio rerio; conditions: in vivo; how it was run: as §1
[21] = test system: DU-145; experiment: Induction of mitochondrial membrane potential loss in human DU145 cells after 2 hrs by JC1 staining based fluorescence assay; assay type: functional, cell-based; conditions: DU-145, 2 h
[22] = test system: DU-145; experiment: Decrease in NF-KappaB p50 subunit expression in human DU145 cells at 0.05 to 50 uM measured after 12 hrs by Western blot analysis; assay type: functional, cell-based; how it was run: as §2
[23] = test system: DU-145; experiment: Decrease in NF-KappaB p65 subunit expression in human DU145 cells at 0.05 to 50 uM measured after 12 hrs by Western blot analysis; assay type: functional, cell-based; how it was run: as §2
[24] = Toxicity in 24 hrs post fertilized zebrafish embryo assessed as effect on gut development at 50 uM measured after 24 hrs by microscopic analysis; design: species or system Danio rerio; conditions: in vivo; how it was run: as §1
[25] = test system: DU-145; experiment: Induction of morphological changes in human DU145 cells assessed as apoptotic cell death at 0.003 to 0.3 uM measured upto 72 hrs by microscopic analysis; assay type: functional, cell-based
[26] = test system: DU-145; experiment: Induction of apoptosis in human DU145 cells assessed as cell shrinkage at 0.003 to 0.3 uM measured upto 72 hrs by microscopic analysis; assay type: functional, cell-based
[27] = test system: DU-145; experiment: Cell cycle arrest in human DU145 cells assessed as decrease in G1 phase population at 0.005 to 5 uM after 24 hrs by RNase/propidium iodide staining based FACScalibur flow cytometry analysis; assay type: functional
How it was run: (§5)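 DU-145 cells in 6-cm plates treated 0.005–5 μM for 24 h; trypsinised, fixed in 70% ethanol, RNase incubation 1 h at 37 °C, propidium iodide stained; flow cytometry, excitation 488 nm, emission 617 nm; percentage of cells per phase vs control; two independent experiments.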

[28] = Toxicity in 24 hrs post fertilized zebrafish embryo assessed as effect on heart development at 50 uM measured after 24 hrs by microscopic analysis; design: species or system Danio rerio; conditions: in vivo; how it was run: as §1
[29] = species on record: Danio rerio; experiment: Effect on IKKbeta expression in zebrafish at 0.6 to 15 uM by Western blot analysis; assay type: functional, organism-based; how it was run: as §3
[30] = species on record: Danio rerio; experiment: Increase in caspase 3 level in zebrafish at 0.6 to 15 uM by Western blot analysis; assay type: functional, organism-based; how it was run: as §3
[31] = test system: DU-145; experiment: Induction of apoptosis in human DU145 cells assessed as decrease in number of cells at 0.003 to 0.3 uM measured upto 72 hrs by microscopic analysis; assay type: functional, cell-based
[32] = test system: PC-3; experiment: Cytotoxicity against human PC3 cells assessed as reduction in cell viability measured after 72 hrs by SRB assay; assay type: functional, cell-based
[33] = test system: DU-145; experiment: Induction of ROS generation in human DU145 cells at 0.5 to 50 uM measured after 5 hrs by DCFHDA probe based fluorescence assay; assay type: functional, cell-based
How it was run: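 DU-145 cells seeded at 5×10^4/mL, treated 0.5–50 μM, incubated at 37 °C for 5 h; DCFH-DA 10 μM added; fluorescence at excitation 485 / emission 530 nm vs DMSO control; triplicate, two independent experiments, one-way ANOVA with Dunnett's test.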

[34] = test system: DU-145; experiment: Cell cycle arrest in human DU145 cells assessed as increase in sub-G1 phase population at 0.005 to 5 uM after 24 hrs by RNase/propidium iodide staining based FACScalibur flow cytometry analysis; assay type: functional; how it was run: as §5
[35] = test system: DU-145; experiment: Induction of apoptosis in human DU145 cells assessed assessed as increase in caspase 7 expression at 0.05 to 50 uM after 12 hrs by Western blot analysis; assay type: functional, cell-based; how it was run: as §2
[36] = test system: DU-145; experiment: Cytotoxicity against human DU145 cells assessed as reduction in cell viability measured after 72 hrs by SRB assay; assay type: functional, cell-based
[37] = Toxicity in 24 hrs post fertilized zebrafish embryo assessed as effect on vasculature at 50 uM measured after 24 hrs by microscopic analysis; design: species or system Danio rerio; conditions: in vivo; how it was run: as §1
[38] = test system: DU-145; experiment: Induction of apoptosis in human DU145 cells assessed as cell detachment from monolayer surface at 0.003 to 0.3 uM measured upto 72 hrs by microscopic analysis; assay type: functional, cell-based
[39] = species on record: Danio rerio; experiment: Downregulation of IKKalpha expression in zebrafish at 0.6 to 15 uM by Western blot analysis; assay type: functional, organism-based; how it was run: as §3
[40] = test system: MCF7; experiment: Cytotoxicity against human MCF7 cells assessed as reduction in cell viability measured after 72 hrs by SRB assay; assay type: functional, cell-based; conditions: for IC50: MCF7, 72 h
[41] = Toxicity in 24 hrs post fertilized zebrafish embryo assessed as effect on trunk development at 50 uM measured after 24 hrs by microscopic analysis; design: species or system Danio rerio; conditions: in vivo; how it was run: as §1
[42] = test system: HeLa; experiment: Cytotoxicity against human HeLa cells assessed as reduction in cell viability measured after 72 hrs by SRB assay; assay type: functional, cell-based
[43] = test system: DU-145; experiment: Decrease in IKK alpha expression in human DU145 cells measured after 12 hrs by Western blot analysis; assay type: functional, cell-based; how it was run: as §2

For C[C@H]1O[C@@H](O[C@H]2CC[C@]3(C)[C@H]4CC[C@]5(C)[C@@H](C6=CC(=O)OC6)CC[C@]5(O)[C@@H]4CC[C@]3(O)C2)C[C@H](O)[C@@H]1O[C@@H]1O[C@H](CO)[C@@H](O)[C@H](O)[C@H]1O, the Activity [1] was “Non-Toxic”, the IC50 [2] was 2700 nM and the Activity [3] was “Active”. The Activity [4] was “Active”, the Activity [5] was “Active” and the IC50 [6] was 11200 nM. For the same compound, the Activity [7] was “inactive”, the Activity [8] was “Dose-dependent effect” and the Activity [9] was “Dose-dependent effect”. The IC50 [10] was 1200 nM, the IC50 [11] was 200 nM and the “Ratio IC50” value [12] was 22.5. The Activity [13] was “Non-Toxic”, the Activity [14] was “Active” and the Activity [15] was “Active”. For the same compound, the Activity [16] was “inactive”, the inhibition [17] was “Dose-dependent effect” and the Activity [18] was “Dose-dependent effect”. For the same compound, the IC50 ([18]; HT-29, 72 h) was 120 nM, the inhibition [19] was “Active” and the Activity [20] was “Non-Toxic”. For the same compound, the IC50 [21] was 300 nM, the inhibition [22] was “Active” and the inhibition [23] was “Active”. For the same compound, the Activity [24] was “Non-Toxic”, the Activity [25] was “Active” and the Activity [26] was “Active”. For the same compound, the Activity [27] was “Active”, the Activity [28] was “Non-Toxic” and the Activity [29] was “inactive”. For the same compound, the Activity [30] was “Active”, the Activity [31] was “Active” and the Activity [32] was “Dose-dependent effect”. The IC50 ([32]; PC-3, 72 h) was 200 nM, the Activity [33] was “Active” and the Activity [34] was “Active”. For the same compound, the Activity [35] was “Active”, the Activity [36] was “Dose-dependent effect” and the IC50 ([36]; DU-145, 72 h) was 80 nM. For the same compound, the Activity [37] was “Non-Toxic”, the Activity [38] was “Active” and the Activity [39] was “Active”. For the same compound, the Activity [40] was “Dose-dependent effect”, the IC50 [40] was 100 nM and the Activity [41] was “Non-Toxic”. For the same compound, the Activity [42] was “Dose-dependent effect”, the IC50 [42] was 190 nM and the inhibition [43] was “Dose-dependent effect”.
Compound Cc1c2ccncc2c(C)c2c1[nH]c1ccccc12 [ELLIPTECINE] has an IC50 [40] of 800 nM.
